Reference: ChEMBL document CHEMBL1140188, “Photoinduced cytotoxicity and biodistribution of prostate cancer cell-targeted porphyrins” (J Med Chem, 2008)
Numbered stars: 1 amine (or outer) side, 2 acyl side, 3 side chain; on linkers, the order of the positions; unused ones are H or OH. Bridge positions count the residues as written; N and C are the ends. Square brackets hold non-standard residues; d marks the D form. Peptide text beside a SMILES is read from it. I, II: the chains in the order shown. * marks the point of attachment. X1 = O=C(COCC(=O)*)Nc1ccc(-c2c3nc(c(-c4ccccc4)c4ccc([nH]4)c(-c4ccccc4)c4nc(c(-c5ccccc5)c5ccc2[nH]5)C=C4)C=C3)cc1; NH(CH2CH2O)6CH2CO = O=C(COCCOCCOCCOCCOCCOCCN[*:1])[*:2]

Tests used:
[1] = Cytotoxicity against human PC3M cells after 24 hrs under dark condition; format: functional, cell-based; conditions: PC-3M
Procedure, shortened: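 PC-3M cells in DMEM/10% FBS were seeded at 10000 cells/cm2 and attached overnight. They were exposed to increasing concentrations up to 100 µM for 24 h in the dark, in quadruplicate wells. Detached cells were washed off and attached cells were trypsinised and counted by hemocytometer. Viability is expressed as % of untreated controls, and IC50 was taken from the curves.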

[2] = Phototoxicity against human PC3M cells after 24 hrs followed by exposure to 1 J/cm'2 light for 20 mins; format: functional, cell-based; conditions: pc-3m
Procedure, shortened: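 PC-3M cells were plated as for the dark assay and loaded with a range of concentrations for 24 h in quadruplicate. After washing, the medium was replaced with DMEM containing 50 mM HEPES, pH 7.4. Cells were irradiated on ice with a 100 W halogen lamp through a 610 nm long-pass filter and a water IR filter for 20 min, about 1 J/cm2. They were then incubated overnight and viable cells counted by hemocytometer relative to controls, giving IC50.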

[3] = Ratio of IC50 for human PC3M cells under dark condition to IC50 for human PC3M cells exposed to 1 J/cm'2 light; format: functional
Procedure, shortened: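 Ratio of the dark IC50 (24 h exposure, hemocytometer viable count) to the light IC50 (24 h loading, then 610 nm long-pass halogen light, about 1 J/cm2, 20 min on ice, overnight incubation, then counting) in PC-3M cells.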

[4] = tested on: Liver; test: Biodistribution in human PC3M cells xenografted SCID mouse liver assessed per mg of protein at 1 umol/kg, ip after 24 hrs; format: ADME, organism-based; conditions: in vivo
Procedure, shortened: (§1)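 Male SCID mice carrying PC-3M tumours (2 × 10^6 cells injected into the dorsum between the shoulder blades, grown 5-6 weeks to about 0.1 cm3) received 1.0 µmol/kg ip in 5% dextrose. Tissues were collected at 24 h, solubilised at 37 °C and homogenised. Porphyrin fluorescence (530/645 nm) was read against per-tissue standard curves, vehicle-only background was subtracted, and results are given as pmol/mg tissue protein, mean ± SE, n = 4.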

[5] = Biodistribution in human PC3M cells xenografted SCID mouse tumor assessed per mg of protein at 1 umol/kg, ip after 24 hrs; format: ADME, organism-based, Neoplasm; conditions: in vivo; procedure, shortened: as §1

CC(C)C[C@H](NC(=O)[C@H](CCCCN)NC(=O)[C@H](CCCCN)NC(=O)[C@H](CCCCN)NC(=O)[C@H](C)NC(=O)[C@H](CCC(N)=O)NC(=O)CNC(=O)[C@H](C)NC(=O)[C@H](CCCCN)NC(=O)[C@H](CCCCN)NC(=O)[C@@H](NC(=O)[C@H](C)NC(=O)[C@H](C)NC(=O)[C@@H]1CCCN1C(=O)[C@H](CCCNC(=N)N)NC(=O)[C@H](CCCCN)NC(=O)COCCOCCOCCOCCOCCOCCNC(=O)COCC(=O)Nc1ccc(-c2c3nc(c(-c4ccccc4)c4ccc([nH]4)c(-c4ccccc4)c4nc(c(-c5ccccc5)c5ccc2[nH]5)C=C4)C=C3)cc1)[C@@H](C)O)C(=O)N[C@@H](CCC(=O)O)C(=O)N[C@@H](CC(=O)O)C(=O)N1CCC[C@H]1C(=O)N[C@@H](CCCNC(=N)N)C(=O)N[C@@H](CCCCN)C(=O)N[C@@H](CCCCN)C(=O)N[C@@H](CCCNC(=N)N)C(=O)N[C@@H](CCCNC(=N)N)C(=O)N[C@@H](CCC(N)=O)C(=O)N[C@@H](CCCNC(=N)N)C(=O)N[C@@H](CCCNC(=N)N)C(=O)N[C@@H](CCCNC(=N)N)C(=O)N1CCC[C@H]1C(=O)N1CCC[C@H]1C(=O)N[C@@H](CCC(N)=O)C(=O)NCC(=O)O (X1-[NH(CH2CH2O)6CH2CO]KRPAATKKAGQAKKKLEDPRKKRRQRRRPPQG-OH)
IC50 [1]: 32.9 µM
IC50 [2]: 1.21 µM
Ratio IC50 [3]: 27

CC(C)[C@H](NC(=O)[C@H](CCCCN)NC(=O)[C@H](CCCNC(=N)N)NC(=O)[C@H](CCCCN)NC(=O)[C@H](CCCCN)NC(=O)[C@H](CCCCN)NC(=O)[C@@H]1CCCN1C(=O)CNC(=O)COCCOCCOCCOCCOCCOCCNC(=O)C[C@H](NC(=O)COCC(=O)Nc1ccc(-c2c3nc(c(-c4ccccc4)c4ccc([nH]4)c(-c4ccccc4)c4nc(c(-c5ccccc5)c5ccc2[nH]5)C=C4)C=C3)cc1)C(=O)NCCOCCOCCOCCOCCOCCOCC(=O)NCC(=O)N1CCC[C@H]1C(=O)N[C@@H](CCCCN)C(=O)N[C@@H](CCCCN)C(=O)N[C@@H](CCCCN)C(=O)N[C@@H](CCCNC(=N)N)C(=O)N[C@@H](CCCCN)C(=O)N[C@H](C(=O)O)C(C)C)C(=O)O (I: X1-D[NH(CH2CH2O)6CH2CO]GPKKKRKV-OH / II: [NH(CH2CH2O)6CH2CO]GPKKKRKV-OH; amide I:1-II:N)
IC50 [1]: 20.8 µM
IC50 [2]: 2.95 µM
Ratio IC50 [3]: 7

N=C(N)NCCC[C@H](NC(=O)CNC(=O)COCCOCCOCCOCCOCCOCCNC(=O)COCC(=O)Nc1ccc(-c2c3nc(c(-c4ccccc4)c4ccc([nH]4)c(-c4ccccc4)c4nc(c(-c5ccccc5)c5ccc2[nH]5)C=C4)C=C3)cc1)C(=O)N[C@@H](CCCCN)C(=O)N[C@@H](CCCCN)C(=O)N[C@@H](CCCNC(=N)N)C(=O)N[C@@H](CCCNC(=N)N)C(=O)N[C@@H](CCC(N)=O)C(=O)N[C@@H](CCCNC(=N)N)C(=O)N[C@@H](CCCNC(=N)N)C(=O)N[C@@H](CCCNC(=N)N)C(=O)N1CCC[C@H]1C(=O)N1CCC[C@H]1C(=O)N[C@@H](CCC(N)=O)C(=O)O
IC50 [1]: 38.3 µM
IC50 [2]: 0.4 µM
Ratio IC50 [3]: 96
Drug uptake [4]: 16.1 pmol
Drug uptake [5]: 8.1 pmol

N=C(N)NCCC[C@H](NC(=O)[C@H](CCCCN)NC(=O)[C@H](CCCNC(=N)N)NC(=O)[C@H](CCCNC(=N)N)NC(=O)CCCC(=O)Nc1ccc(-c2c3nc(c(-c4ccccc4)c4ccc([nH]4)c(-c4ccccc4)c4nc(c(-c5ccccc5)c5ccc2[nH]5)C=C4)C=C3)cc1)C(=O)O
IC50 [1]: 10.7 µM
IC50 [2]: 1.48 µM
Ratio IC50 [3]: 7

Oc1cccc(-c2c3nc(c(-c4cccc(O)c4)c4ccc([nH]4)c(-c4cccc(O)c4)c4ccc([nH]4)c(-c4cccc(O)c4)c4nc2CC4)C=C3)c1
IC50 [1]: 16.1 µM
IC50 [2]: 1.61 µM

CC[C@H](C)[C@H](NC(=O)[C@H](CCCCN)NC(=O)[C@@H](NC(=O)[C@H](CCC(N)=O)NC(=O)[C@H](CCCNC(=N)N)NC(=O)COCCOCCOCCOCCOCCOCCNC(=O)COCC(=O)Nc1ccc(-c2c3nc(c(-c4ccccc4)c4ccc([nH]4)c(-c4ccccc4)c4nc(c(-c5ccccc5)c5ccc2[nH]5)C=C4)C=C3)cc1)[C@@H](C)CC)C(=O)N[C@@H](Cc1c[nH]c2ccccc12)C(=O)N[C@@H](Cc1ccccc1)C(=O)N[C@@H](CCC(N)=O)C(=O)N[C@@H](CC(N)=O)C(=O)N[C@@H](CCCNC(=N)N)C(=O)N[C@@H](CCCNC(=N)N)C(=O)N[C@@H](CCSC)C(=O)N[C@@H](CCCCN)C(=O)N[C@@H](Cc1c[nH]c2ccccc12)C(=O)N[C@@H](CCCCN)C(=O)N[C@@H](CCCCN)C(=O)N[C@@H](C)C(=O)N1CCC[C@H]1C(=O)N1CCC[C@H]1C(=O)N[C@@H](CCCCN)C(=O)N[C@@H](CCCCN)C(=O)N[C@@H](CCCCN)C(=O)N[C@@H](CCCNC(=N)N)C(=O)N[C@@H](CCCCN)C(=O)N[C@H](C(=O)NCC(=O)O)C(C)C (X1-[NH(CH2CH2O)6CH2CO]RQIKIWFQNRRMKWKKAPPKKKRKVG-OH)
IC50 [1]: 11.4 µM
IC50 [2]: 1.34 µM
Ratio IC50 [3]: 8.5
